In ChEMBL document CHEMBL4513216, “Probing the Open Global Health Chemical Diversity Library for Multistage-Active Starting Points for Next-Generation Antimalarials” (ACS Infect Dis, 2020):

Assay: Toxicity liver stage against HepG2, at 10uM
Assay type: cell-based
Design: test concentration 10 uM, cell line HepG2-A16-CD81EGFP
Details: human, HepG2-A16-CD81EGFP cells; read-out: INHIBITION
Outline: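 Uninfected HepG2-A16-CD81EGFP cells, 3 × 10^3 per well, 1536-well, plated on prespotted compound at 10 μM final, parasite-free screening media added to match infected plates; puromycin 10 μM positive, DMSO 0.5% negative; run in parallel with 48 h PbLuc assay at 37 °C, 5% CO2; viability by CellTiter-Glo luminescence, normalized to controls.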

Row | Structure (SMILES) | cytotoxicity at 10 µM [%]
1 | COCCN1CCN(C(=O)C[C@@H]2C[C@@H](C(C)C)[C@H](CO)C=C2C)CC1 | 4.82
2 | COCC(=O)NC[C@H]1C[C@@H]2CCN1C[C@@H]2CN(C)c1ccccc1 | -2.17
3 | COc1ccccc1NC(=O)N1CCCC1c1ccco1 (stereo not drawn) | -4.78
4 | Cn1ccc2c(C(=O)N3CC[C@@]4(O)CCCC[C@H]4C3)cccc21 | -42.9
5 | Cc1cc2c(N)nc(=O)n(CC(=O)Nc3ccccc3)c2s1 | 1.54
6 | Cc1ccc(S(=O)(=O)Nc2c(C)nc(N3CCCC3)nc2C)cc1 | -0.243
7 | CN1[C@@H](C(=O)NCC2CC2)C[C@@H]2CN(Cc3ccoc3)C[C@@H]21 | 3.88
8 | O=C(CCc1nc2cccnc2[nH]1)Nc1cccnc1 | 2.92
9 | Cc1cc(C(=O)N2C[C@@H]3COC[C@]3(COCc3cccnc3)C2)no1 | -16.1
10 | OC(CN1CCOCC1)c1ccc(Br)cc1 (stereo not drawn) | -6.58
11 | CCS(=O)(=O)Nc1cnn(Cc2cccc(Cl)c2)c1 | -11.5
12 | CCCN1CCC(NC(=O)c2csc(C)c2-c2ccc(C)cc2)CC1 | -4.14
13 | CCCc1noc(C2CCCCN2C(=O)CCc2cnn(C)c2)n1 (stereo not drawn) | -1.89
14 | CCOC(=O)C1CCCN(c2nccc(-n3nc(C)cc3C)n2)C1 (stereo not drawn) | -11
15 | CCn1ncc(Cl)c1CN(C)C(=O)CCn1ncc(Br)c1C | 2.93
16 | CCOCc1cccc(S(=O)(=O)N2CCSCC2)c1 | 1.26
17 | COc1ccc(CC(=O)N2CCN(Cc3ccco3)C[C@@H]2C)cc1 | 1.42
18 | CC(C)N1CCN(C)CC(Cc2cc(N(C)C)ncn2)C1 (stereo not drawn) | 9.25
19 | CC[C@H](Cn1ncc2ccccc2c1=O)NC(=O)c1cnc(C)cn1 | 5.98
20 | CC(=O)N1CCCC1c1nc(N(C)C)ncc1-c1ccccc1 (stereo not drawn) | 6.12
21 | CCn1ccc2ccnc(CC3CN(C(=O)c4cnco4)C3)c21 | -6.61
22 | CN(C)c1nccc(C2CN(C(=O)CO)C2)n1 | -10.6
23 | CC(=O)N1CCC(Cc2cnc(-c3c(C)n[nH]c3C)cn2)CC1 | -21.7

Row | Structure (SMILES) | cytotoxicity at 10 µM [%]
24 | Cc1noc(C)c1-c1cncc(C2CCCN2Cc2ncccc2F)n1 (stereo not drawn) | 7.84
25 | O=C(COc1cccc(F)c1)N1CCCCC1c1ccn2ccnc2n1 (stereo not drawn) | -6.11
26 | CNC(=O)C1(c2cnccn2)CCCN1C(=O)c1cccc(F)c1 (stereo not drawn) | -29.6
27 | O=c1[nH]c2ncccc2n1C1CCCCC1 | 3.16
28 | O=C(CCNc1ccc(Cl)cn1)NCc1ccncc1 | -2.31
29 | CCn1c(C)cc(C(=O)Nc2ccccc2CN(C)C(C)=O)c1C | -1.03
30 | CN(C)CCOc1ccccc1N1CCN(C(=O)c2ccoc2)CC1 | 24.8
31 | CCNC(=O)Nc1cccc(F)c1C(=O)NC1CCCC1 | 5.69
32 | O=C(Cc1ccc(F)cc1)NCc1ccc(C(=O)O)o1 | -8.06
33 | COCCN1CC(C(=O)N(C)Cc2ccc(Cl)s2)CC1=O (stereo not drawn) | 8.69
34 | COC(=O)C(NC(=O)c1ccc(NC2CC2)nc1)c1ccccc1 (stereo not drawn) | -9.88
35 | COC1CCN(C(=O)c2ccc3ncsc3c2)CC1 | -10.3
36 | NC(=O)CS(=O)(=O)Cc1ccc(F)cc1 | -3.71
37 | COc1ccc(CN(C(=O)C2CCOCC2)c2ccncc2)cc1 | 8.5
38 | Cn1cnnc1CNC(=O)CCCOc1ccccc1Cl | 3.28
39 | COc1ccc(OC)c(CN2CCN(Cc3cscn3)CC2)c1 | -7.15
40 | CNC(=O)c1cc(NC(=O)Nc2cnn(CC(C)C)c2)ccc1F | -3.79
41 | NC(=O)NC1CCN(Cc2ccc(Br)c(F)c2)CC1 | -1.57
42 | O=S(=O)(NCCc1cn2ccccc2n1)N1CCOCC1 | -3.98
43 | COc1ccc(CCNC(=O)c2ccc(=O)n(C)c2)c(Cl)c1 | -10.3
44 | CC(C)n1ccc(C(=O)OCC2CC(=O)N(Cc3ccccc3)C2)n1 (stereo not drawn) | 0.379
45 | CN(C)c1cc2c(nn1)CCN(C(=O)c1cc3c(s1)CCC3)C2 | -6.97
46 | CCS(=O)(=O)CC(=O)N1CCCC(c2noc(C(C)C)n2)C1 (stereo not drawn) | -4.78

Row | Structure (SMILES) | cytotoxicity at 10 µM [%]
47 | CC(CC(=O)N1CCC(c2nnc3n2CCC3)CC1)n1cccc1 (stereo not drawn) | 8.11
48 | CN(C)CCNC(=O)Cc1cccc(I)c1 | -3.23
49 | Cc1cc(C(=O)NCC(c2ccccc2Cl)N2CCOCC2)on1 (stereo not drawn) | 2.62
50 | Cc1nn(C)c(C)c1CC(=O)NCc1cccnc1N1CCOCC1 | -139
51 | CCOc1ccc(NC(C)C(=O)NCCc2cccs2)cc1CO (stereo not drawn) | -6.79
52 | CN(C)C(=O)C1CCCN1c1ccnc2ccsc12 (stereo not drawn) | -16.8
53 | CN(CC1CC1)C(=O)CN1CCCC1c1cnn(C)c1 (stereo not drawn) | 2.01
54 | Cc1noc(CCNS(=O)(=O)N2CCCC2c2ccc(C)o2)n1 (stereo not drawn) | -10
55 | O=C(CN1CCc2[nH]c3ccccc3c2C1)NCc1ccco1 | -3.04
56 | COc1ccc(CNCCc2ccn(-c3ccccc3)n2)cc1O | -0.13
57 | Cn1ncnc1CNc1ccccc1C(=O)NC(C)(C)C | 3.9
58 | Cc1cc(C2CCCN(CCC(=O)N3CCc4ccccc43)C2)n[nH]1 (stereo not drawn) | -7.9
59 | CC(=O)c1ccc(Cl)c(Cl)c1OCC(=O)NC(N)=O | 7.49
60 | Cn1cc(CNc2cnn(CCO)c2)c(-c2ccncc2)n1 | 1.56
61 | CC(Nc1cccc(Oc2ccc(C#N)cn2)c1)C(=O)NC1CC1 (stereo not drawn) | 12.8
62 | Cc1cc(CNC(=O)c2ccc(F)c(COCC3CC3)c2)no1 | -0.429
63 | CNC(=O)CN1CCC(NC(=O)Cc2ccccc2OC(C)C)CC1 | -2.14
64 | O=C(NCCc1csc(N2CCCC2)n1)N(C1CCCC1)C1CC1 | 10.8
65 | O=C(COc1cccc2c1CCC2=O)NCc1ccccc1F | -5.33
66 | COCC(=O)NCC[C@H]1CC(C)(C)Oc2ccc(OC)cc21 | -5.36
67 | O=C(CSCC1CC1)N1CCC2(CCCN(C3CCOCC3)C2=O)C1 (stereo not drawn) | -127
68 | CCSc1ncc(CN(Cc2cnn(C)c2)CC(C)C)cn1 | -7.53
69 | CS(=O)(=O)NCc1cc2n(n1)CCCN(Cc1ccc(Cl)s1)C2 | 2.81

Row | Structure (SMILES) | cytotoxicity at 10 µM [%]
70 | COCCn1c(CN2CCCO2)cnc1S(=O)(=O)CC1CCCCC1 | -8.62
71 | CCc1csc(CCNC(=O)CC2CCN(C(C)C)CC2)n1 | 6.62
72 | Cc1cc(C(=O)N2CC[C@@]3(O)CCN(C(=O)N4CCCC4)C[C@H]3C2)no1 | -6.74
73 | CCN(C)S(=O)(=O)NCC1CCCN(Cc2ccccc2F)C1 (stereo not drawn) | -1.22
74 | CN1CCC(C)(CN(C)C(=O)c2ccc(CCC(C)(C)O)cc2)C1 (stereo not drawn) | -11.2
75 | CN1CCC2(CC1)CCN(C(=O)c1onc3ccccc13)C2 | -9.14
76 | COc1ccc(-c2ccc(C(=O)N3CCOCC3CC(=O)O)o2)cc1 (stereo not drawn) | 1.79
77 | CCc1cc(C(=O)N2CC[C@@H](c3ccc4ccccc4c3)[C@H](O)C2)[nH]n1 | 3.46
78 | CC(C)SCCNC(=O)c1cccc2ccnn12 | -51.6
79 | CN1CC2(CCCN(Cc3ccccc3OCC(=O)O)C2)OC1=O (stereo not drawn) | -6.64
80 | COc1cccc(OCC2CCCN(Cc3ccncc3)C2)c1 (stereo not drawn) | -7.66
81 | CSCc1noc(CN2CC(Cc3ccccc3)CC2=O)n1 (stereo not drawn) | -0.404
82 | COc1cccc(C(=O)N2CCC3(CCC(=O)N(C(C)C)C3)CC2)c1C | -3.21
83 | CSCCCN1CCN(c2ccc(Cl)cn2)CC1 | -5.52
84 | CC[C@H](C)[C@@H](CO)NC(C)Cc1ccccc1F (stereo partly drawn) | -7.36
85 | Cc1cccc(CN2CCc3c(nc(N4CCC(C)CC4)[nH]c3=O)C2)n1 | -1.75
86 | CCOc1ccc(Cl)c(C(=O)N2CCN(c3ncccn3)CC2)n1 | -1.9
87 | CC(=O)N1CCN(Cc2ccc(OCc3nccn3C)cc2)CC1 | -2.68
88 | Cn1cnnc1C1CCCN(C(=O)NCc2ccccn2)C1 (stereo not drawn) | 2.83
89 | O=C(NCCn1ccnc1)c1ccn(-c2ccccc2)n1 | 0.449
90 | CCOCC1CCCN(C(=O)NCc2ccc(-c3ccn[nH]3)cc2)C1 (stereo not drawn) | -3.25
91 | CSC(C)C(=O)N1CCCN(c2ncccc2C#N)CC1 (stereo not drawn) | -1.2
92 | Cc1ncc2c(n1)CN(CC(=O)Nc1nccs1)CC2 | -0.586

Row | Structure (SMILES) | cytotoxicity at 10 µM [%]
93 | O=C(c1csc(C2CC2)n1)N1CCCC1Cn1cccn1 (stereo not drawn) | -5.53
94 | CCNc1cc2c(nn1)CCN(C(=O)CCc1c(C)noc1C)C2 | -2.47
95 | Cc1nnc(NCc2ccccc2F)c(C#N)c1C | -9.71
96 | Cc1ncncc1C(=O)N1CCCC1c1c(C)nn(C)c1Cl (stereo not drawn) | -12.2
97 | CC(C)C(C)NC(=O)Nc1ccc(F)c(C(N)=O)c1 (stereo not drawn) | -6.54
98 | CCc1nc(CN2CCCC(NCc3nnc(C4CC4)n3C)C2)no1 (stereo not drawn) | -2.97
99 | O=C(Nc1ccccc1OCC1CCCCO1)c1ccc(O)nc1 (stereo not drawn) | 5.41
100 | CCCOCC(=O)N1CCCN(Cc2csc(CC)n2)CC1 | 3.78
101 | Cc1nc(CN(C)C2CCN(CC(=O)NC3CCOCC3)C2)no1 (stereo not drawn) | -7.15
102 | CC(C(=O)NCc1ccnc(N2CCCC2)c1)n1cncn1 (stereo not drawn) | -3.43
103 | O=C(c1cccc2[nH]ncc12)N1CCCC1c1noc(C2CC2)n1 (stereo not drawn) | -2.91
104 | CCCc1ccc(OCCNCc2ccco2)c(OC)c1 | -2.04
105 | CN1CCN(Cc2ccncc2)C(=O)C12CCN(Cc1ccsc1)CC2 | 3.03
106 | CCOCC1CN(C(=O)c2ccncn2)Cc2cnn(C)c21 (stereo not drawn) | -143
107 | CC(C)CN1CC[C@@H]2[C@@H]1CCN2S(=O)(=O)c1cccs1 | 2.61
108 | O=C(c1ccco1)N1C[C@H]2CCCN(Cc3nccs3)[C@H]2C1 | 2.32
109 | CC(C)c1nn(C)c(Cl)c1CNCc1ccc2c(c1)OCCO2 | -1.64
110 | O=C(CC1CC1)NC[C@]12COC[C@H]1CN(c1ncc(F)cn1)C2 | -141
111 | Fc1cnc(N2CCCC3(CN(Cc4ccncc4)CCO3)C2)nc1 (stereo not drawn) | 3.34
112 | Cc1n[nH]cc1CNCC(O)c1ccc(F)c(F)c1 (stereo not drawn) | 6.8
113 | O=C(NCCc1ccccc1)C1CCC(Cn2cnnn2)CC1 (stereo not drawn) | 2.01
